Published values of several laboratories.
Each line is one published result; the experiments were not run side by side.
Target: Rho-associated protein kinase 1 (ROCK1, Homo sapiens, UniProt Q13464)

| SMILES | effect on | mode | technique | concentration | quantity | result |
| --- | --- | --- | --- | --- | --- | --- |
| O=C(Nc1cnn(-c2csc(C(=O)NC3COC3)c2)c1)Nc1c(F)cccc1Cl | enzyme activity | inhibitor | – | 5 µM | remaining activity | 78.2% |
| C[C@@H]1CN(c2cc(-c3nn(C)c4ccc(OC5(C)CC5)cc34)ncn2)C[C@H](C)O1 | cell-free assay | – | competition with immobilised ligand | 1 µM | remaining binding | 100% |
| CCN(CC)CCNC(=O)c1c(C)[nH]c(/C=C2\C(=O)Nc3ccc(F)cc32)c1C | enzyme activity | inhibitor | – | 0.3 µM | inhibition | 6% |
| Nc1ncnc2occ(-c3ccc(NC(=O)Nc4cc(C(F)(F)F)ccc4F)cc3)c12 | cell-free assay | inhibitor | – | 20 µM | remaining signal | 0.1% |
| O=C1Nc2ccc(Cl)cc2C1=Cc1cc(Cl)c(O)c(Cl)c1 | cell-free assay | – | – | 0.5 µM | remaining signal | 93.2% |
| CC(C)(O)[C@H]1CC[C@H](Nc2ccc3ncc(-c4cccc(C(F)(F)F)c4)n3n2)CC1 | enzyme activity | inhibitor | – | 1 µM | remaining activity | 94% |
| Cc1ccc(C(=O)Nc2ccc(CN3CCN(C)CC3)c(C(F)(F)F)c2)cc1C#Cc1cnc2cccnn12 | enzyme activity | inhibitor | – | 23.5 nM | remaining activity | 79% |
| CNC(=O)c1cc(Oc2ccc(NC(=O)Nc3ccc(Cl)c(C(F)(F)F)c3)cc2)ccn1 | enzyme activity | inhibitor | – | 10 µM | inhibition | 8% |
| Cc1nc(N2CC[C@@H](O)C2)ncc1-c1cc(C(F)(F)F)cc2[nH]ncc12 | binding | – | competition with immobilised ligand | 1 µM | remaining binding | 91% |
| N#CCCc1ccc2c(c1)-c1[nH]c3ccc([N+](=O)[O-])cc3c1CC(=O)N2 | cell-free assay | – | – | 0.5 µM | remaining signal | 38.9% |
| CCCOc1ccc(OC)c(F)c1C(=O)c1ccc(C(=O)N[C@@H]2CNC[C@H]2NC(=O)c2ccc3[nH]ncc3c2)cc1 | enzyme activity | inhibitor | – | 10 µM | remaining activity | 8% |
| O=S(=O)(c1cccc2cnccc12)N1CCCNCC1 | cell-free assay | – | – | 0.5 µM | remaining signal | 60.2% |
| COc1cc(Cl)c(C(=O)N[C@@H](CN[C@H]2CC[C@@H](N)CC2)Cc2ccc(C#N)cc2)cc1-c1ccc(CN[C@H](C)c2ccc(C)cc2)o1 | enzyme activity | inhibitor | – | 1 µM | remaining activity | 105% |
| CCCS(=O)(=O)Nc1ccc(F)c(C(=O)c2c[nH]c3ncc(-c4ccc(Cl)cc4)cc23)c1F | enzyme activity | inhibitor | – | 1 µM | inhibition | < 10% |
| COc1cc2ncnc(Nc3ccc(Oc4ccccc4)c(C)c3C)c2cc1OC | enzyme activity | inhibitor | – | 1 µM | inhibition | -12% |
| COc1ccc2c(c1)O[C@@H](c1ccc(OC)c(OC)c1)C[C@H]2NC(=O)C1(c2ccc3c(c2)OC(F)(F)O3)CC1 | cell-free assay | – | competition with immobilised ligand | 1 µM | remaining binding | 89% |
| CCN(CC)c1ccc(C2=NNC(=O)CC2C)cc1[N+](=O)[O-] (stereo not drawn) | enzyme activity | inhibitor | – | 10 µM | remaining activity | 109% |
| O=c1nc(-c2ccccn2)sc2ccccc12 | binding | – | competition with immobilised ligand | 1 µM | remaining binding | 100% |
| COc1cccc2c(NCc3ccccc3)nc(-n3c(N)nc4ccccc43)nc12 | target engagement in cells | inhibitor | chemoproteomics | 20 mM | inhibition | 2.2% |
| CC/C(=N\NC(=O)NCc1cccc(O)c1)c1ccc(O)c(C)c1O | enzyme activity | inhibitor | – | 0.1 µM | inhibition | 65.5% |
| Cn1cncc1C1=CN(c2ncnc3[nH]cnc23)CCS1 | enzyme activity | inhibitor | radiometric | 50 nM | inhibition | 27% |
| CC(=O)N1CCC(c2ccc(C(=O)NC(=N)N)cc2C(F)(F)F)CC1 | cell-free assay | – | competition with immobilised ligand | 1 µM | remaining binding | 87% |
| Cc1ccc(Nc2nccc(N(C)c3ccc4c(C)n(C)nc4c3)n2)cc1S(N)(=O)=O | enzyme activity | inhibitor | – | 10 µM | inhibition | 18% |
| CN(C)C1CCN(CC#Cc2nn(C3CCCC3)c3nc(NCc4ccccc4)ncc23)C1 (stereo not drawn) | enzyme activity | inhibitor | FRET | 0.1 µM | inhibition | -5% |
| CCS(=O)(=O)c1cc2cc(C[C@](O)(CC(C)(C)c3ccc(F)cc3C(N)=O)C(F)(F)F)[nH]c2cn1 | cell-free assay | – | competition with immobilised ligand | 1 µM | remaining binding | 84% |
| CCCCNc1ncc2c(-c3ccc(F)cc3)nn(C[C@H]3CC[C@H](N)CC3)c2n1 | target engagement in cells | inhibitor | chemoproteomics | 20 mM | inhibition | 54.3% |
| CN(C)C(=O)Cn1cc(-c2nc(C3(c4ccc(-c5cnc(N)nc5)cc4)CC3)no2)cn1 | cell-free assay | – | competition with immobilised ligand | 1 µM | remaining binding | 83% |
| Cc1sc(C(=O)NC2COC2)cc1-n1cc(NC(=O)Nc2c(F)cccc2Cl)cn1 | enzyme activity | inhibitor | – | 10 µM | remaining activity | 96.8% |
| CN(C)CC#Cc1ccc(OCCCc2sc(N3CCc4cccc(C(=O)Nc5nc6ccccc6s5)c4C3)nc2C(=O)O)c(F)c1 | cell-free assay | – | competition with immobilised ligand | 1 µM | remaining binding | 100% |
| CC(C)(C)c1nc2c(s1)c1nc(N)ncc1c1ccc(NS(=O)(=O)c3c(F)cccc3F)c(F)c12 | enzyme activity | inhibitor | radiometric | 1 µM | remaining activity | 98% |
